Reference: ChEMBL document CHEMBL3785023, “Development and Pharmacological Characterization of Selective Blockers of 2-Arachidonoyl Glycerol Degradation with Efficacy in Rodent Models of Multiple Sclerosis and Pain” (J Med Chem, 2016)
The source made the active and inactive calls. The rule behind the calls is not given here.

How the values were obtained:
[1] = system: Mus musculus; assay: Antinociceptive activity in CD-1 mouse assessed as inhibition of formalin-induced early phase pain response at 0.1 to 0.3 mg/kg, ip dosed 10 mins before formalin injection measured every 5 mins for 60 mins in presence of CB2 antagonist/inverse agonist AM630; type: functional, organism-based
In short: (§1)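 Male CD-1 mice, n = 6 per group, injected with formalin (1.25% in saline, 30 μL) into the dorsal hind paw. Inhibitor (0.1 or 0.3 mg/kg i.p. in 0.5% DMSO/saline) given 10 min before formalin. Where used, AM251 or AM630 (1 mg/kg i.p.) given 10 min before the inhibitor. Time spent lifting, licking, shaking or flinching the injected paw recorded every 5 min over 60 min.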

[2] = system: Mus musculus; assay: Inhibition of demyelination in experimental autoimmune encephalomyelitis C57BL/6J mouse spinal cord at 3 mg/kg, ip administered post CB2 antagonist/inverse agonist AM630 addition by luxol fast blue staining based microscopic analysis; type: functional, organism-based
In short: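 EAE induced in female C57BL/6J mice with MOG35-55, then 3 mg/kg i.p. daily. AM251 or AM630 (1 mg/kg), where used, given 10 min before each dose. Spinal cord white matter stained with Luxol Fast Blue and demyelinated areas assessed by microscopy.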

[3] = system: Mus musculus; assay: Reduction of IBA1 positive cells in white matter anterior fasciculus of experimental autoimmune encephalomyelitis C57BL/6J mouse spinal cord at 3 mg/kg, ip administered post CB1 antagonist/inverse agonist AM251 addition by immunofluorescence assay; type: functional, organism-based
In short: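 MOG35-55-immunized female C57BL/6J mice were given 3 mg/kg i.p. daily. AM251 or AM630, each at 1 mg/kg, was given 10 min before each dose. Iba1 immunofluorescence with DAPI was done on spinal cord white matter (anterior fasciculus). Positive cells were counted per optic field. One-way ANOVA with Bonferroni test.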

[4] = system: Mus musculus; assay: Change in cumulative score in myelin oligodendrocyte glycoprotein (35 to 55)-induced C57BL/6J mouse experimental autoimmune encephalomyelitis model of multiple sclerosis at 3 mg/kg, ip dosed on day 6 postimmunization up to 21 day postimmunization measured from day 8 postimmunization; type: functional, organism-based
In short: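 Female C57BL/6J mice immunized with MOG35-55 peptide. Given 3 mg/kg i.p. daily from day 6 post-immunization to the acute stage (21 ± 1 d.p.i.). Clinical score recorded daily and as a cumulative score; n = 7–9 per group.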

[5] = system: Heart; assay: Cardiotoxicity in Langendorff-perfused Sprague-Dawley rat heart assessed as atrioventricular conduction time at 0.001 uM by ECG analysis (reference value: 45.62 +/- 4.49 milliseconds); type: toxicity, tissue-based
[6] = target: T1, Monoglyceride lipase (Rattus norvegicus, UniProt Q8R431); assay: Inhibition of rat MAGL
T1 sequence (Q8R431 whole entry): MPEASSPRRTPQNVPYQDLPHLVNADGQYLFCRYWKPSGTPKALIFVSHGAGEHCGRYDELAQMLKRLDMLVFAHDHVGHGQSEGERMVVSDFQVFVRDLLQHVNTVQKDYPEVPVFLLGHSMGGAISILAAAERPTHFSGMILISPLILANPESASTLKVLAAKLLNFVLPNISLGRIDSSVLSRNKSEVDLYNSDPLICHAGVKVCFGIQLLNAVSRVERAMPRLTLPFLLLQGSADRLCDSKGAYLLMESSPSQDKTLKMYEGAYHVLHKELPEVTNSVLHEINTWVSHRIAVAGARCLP

[7] = system: Heart; assay: Cardiotoxicity in Langendorff-perfused Sprague-Dawley rat heart assessed as atrioventricular conduction time at 1 uM by ECG analysis (reference value: 45.62 +/- 4.49 milliseconds); type: toxicity, tissue-based
[8] = system: Mus musculus; assay: Toxicity in C57BL/6J mouse assessed as changes in locomotor activity at 3 mg/kg, ip; type: organism-based; details: in vivo
[9] = target: T2, Monoglyceride lipase (Homo sapiens, UniProt Q99685); assay: Inhibition of recombinant C-terminal His6-tagged human MAGL expressed in Escherichia coli using 2-arachidonoyl-[3H]-glycerol as substrate preincubated for 10 mins followed by substrate addition measured after 20 mins by scintillation counting method
T2 sequence (Q99685 whole entry): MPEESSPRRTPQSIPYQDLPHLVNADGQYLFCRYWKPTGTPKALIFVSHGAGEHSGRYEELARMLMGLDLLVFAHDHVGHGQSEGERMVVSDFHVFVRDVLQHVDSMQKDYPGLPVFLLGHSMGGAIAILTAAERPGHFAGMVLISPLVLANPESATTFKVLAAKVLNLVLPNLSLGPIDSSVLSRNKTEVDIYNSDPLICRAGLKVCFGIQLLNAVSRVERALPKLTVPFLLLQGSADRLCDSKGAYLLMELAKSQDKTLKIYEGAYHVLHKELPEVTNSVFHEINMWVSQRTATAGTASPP
In short: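 Human recombinant MGL (10,000xg cytosolic fraction, 0.05 µg/sample) is pre-incubated with compound for 10 min. It is then incubated 20 min at 37 °C in 50 mM Tris-HCl pH 7.0 with 2-arachidonoyl-[3H]-glycerol diluted with unlabelled 2-AG. The mix is extracted with 2 vol CHCl3/MeOH 1:1, and [3H]-glycerol in the aqueous phase is counted by scintillation. Values are means of three experiments.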

[10] = system: Heart; assay: Cardiotoxicity in Langendorff-perfused Sprague-Dawley rat heart assessed as atrioventricular conduction time at 0.01 uM by ECG analysis (reference value: 45.62 +/- 4.49 milliseconds); type: toxicity, tissue-based
[11] = system: Mus musculus; assay: In vivo inhibition of MAGL in CD-1 mouse assessed as 2-AG level in spinal cord at 0.3 mg/kg, ip coadministered with formalin by LC-MS analysis (reference value: 3.8 +/- 0.4 pmol/g); type: functional
[12] = system: Mus musculus; assay: Toxicity in CD-1 mouse assessed as 2-AG level in pawskin at 0.3 mg/kg, ip by LC-MS analysis (reference value: 6.1 +/- 0.3 pmol/g); type: organism-based; details: in vivo
In short: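 Male CD-1 mice received 0.3 mg/kg i.p. in 0.5% DMSO/saline, with formalin (1.25%, 30 µL) injected into the dorsal hind paw. Paw skin or spinal cord was taken at 5 min post-dose. Tissue was homogenized in CHCl3/MeOH/50 mM Tris-HCl (2:1:1) containing d5-2-AG, extracted with chloroform and analysed by LC-MS. n = 4; ANOVA with Bonferroni test.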

[13] = system: Heart; assay: Cardiotoxicity in Langendorff-perfused Sprague-Dawley rat heart assessed as corrected time duration of action potential at 0.1 uM by ECG analysis (reference value: 155.26 +/- 2.96 milliseconds); type: toxicity, tissue-based
[14] = system: Heart; assay: Cardiotoxicity in Langendorff-perfused Sprague-Dawley rat heart assessed as time duration of action potential at 0.1 uM by ECG analysis (reference value: 75.65 +/- 0.87 milliseconds); type: toxicity, tissue-based
[15] = system: Salmonella typhimurium; assay: Mutagenicity in Salmonella typhimurium TA100 assessed as increase in number of colonies at 1 uM by Ames test; type: toxicity, organism-based; details: salmonella enterica subsp. enterica serovar typhimurium
[16] = system: Heart; assay: Cardiotoxicity in Langendorff-perfused Sprague-Dawley rat heart assessed as heart rate at 1 uM by ECG analysis (reference value: 252.78 +/- 9.28 bpm); type: toxicity, tissue-based
[17] = system: Mus musculus; assay: Antinociceptive activity in ip dosed CD-1 mouse assessed as inhibition of formalin-induced pain response compound administered 10 mins before formalin injection measured during early phase; type: functional; details: CD-1, ip, read-out: MED; in short: as §1

With O=C1[C@H](c2ccc(F)cc2)[C@@H](c2ccc3c(c2)OCO3)N1C1CCN(C(=O)n2cncn2)CC1 (racemic) [listing 1 of 2 here] the inhibition [1] was “inactive”, the inhibition [2] was “inactive” and the Activity [3] was “inactive”. The Activity [4] was “Active”.

Molecule O=C1[C@H](c2ccc(F)cc2)[C@@H](c2ccc3c(c2)OCO3)N1C1CCN(C(=O)n2cncn2)CC1 (racemic) [listing 2 of 2 here] has a Time [5] of 46.03 ms, an IC50 [6] of 0.00025 µM and a Time [7] of 46.67 ms. For the same molecule, the Activity [8] was “Non-toxic”, the IC50 [9] was 0.196 µM and the Time [10] was 46.46 ms. It also gave an Activity [11] of 6.6 pmol/g, an Activity [12] of 11 pmol/g and a Time [13] of 154.6 ms. For the same molecule, the Time [14] was 75.36 ms, the Activity [15] was “Non-toxic” and the Activity [16] was 255.5 bpm. It also gave a minimal effective dose [17] of 0.3 mg/kg.
